Activity calls are given as the source filed them. No cut-off for these calls is given here.
Assays:
MDA-MB-231 [1] = experiment: Antiproliferative activity against human MDA-MB-231 cells assessed as cell growth inhibition measured after 72 hrs by MTT assay; type: functional, cell-based; conditions: MDA-MB-231, 72 h
Outline: (§1)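 Cells seeded at 2.5 × 10^4 cells/well, allowed 24 h before dosing, then exposed to increasing concentrations (0.5% DMSO final) for 72 h at 37 °C, 5% CO2. MTT added at 1 mg/mL final in complete media for 2 h, formazan dissolved in DMSO, absorbance read at 570 nm. 6–8 repeats per treatment; IC50 from concentration–response fit.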

A549 [2] = experiment: Antiproliferative activity against human A549 cells assessed as cell growth inhibition measured after 72 hrs by MTT assay; type: functional, cell-based; conditions: A549, 72 h; outline: as §1
MDA-MB-231 [3] = experiment: Inhibition of gankyrin-proteasome protein-protein interaction in human MDA-MB-231 cells assessed as increase in Rb level at 0.25 to 2 uM measured after 48 hrs by Western blotting analysis; type: cell-based; conditions: dose 0.25-2 µM
Outline: (§2)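 Cells in 10 cm dishes treated with varying concentrations (0.5% DMSO final) or DMSO only for 48 h. Lysed in RIPA with protease/phosphatase inhibitors on ice for 60 min. 15 μg protein resolved under reducing conditions, transferred to PVDF, and probed for p53, phospho-p53 S6/S15, Rb, gankyrin and cyclophilin. Detection by HRP-secondary ECL.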

MDA-MB-231 [4] = experiment: Antitumor activity in human MDA-MB-231 cells cultured as 3D spheroids assessed as fold decrease in spheroid volume at 2 uM measured up to 15 days by inverted microscopic analysis; type: functional; conditions: time <= 15 day
Outline: (§3)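 Spheroids formed from 2000 cells/well in ultra-low attachment U-bottom wells over 3 days, then given a single dose on day 3. Half the media was replenished every 3 days. Transmitted-light images were taken through day 15, and spheroid volume was computed from images and expressed as fold-difference. Mean ± SD, n = 8; unpaired t-test.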

MDA-MB-231 [5] = experiment: Antitumor activity in human MDA-MB-231 cells cultured as 3D spheroids assessed as fold decrease in spheroid volume at 1 uM measured up to 15 days by inverted microscopic analysis; type: functional; conditions: time <= 15 day; outline: as §3
[6] = Metabolic stability in human liver microsomes assessed as compound remaining preincubated for 10 mins followed by NADPH addition measured after 60 mins by HPLC analysis; type: ADME, Microsome; conditions: read-out: Stability
HuH-6 [7] = experiment: Inhibition of gankyrin-proteasome protein-protein interaction in human HuH-6 cells assessed as increase in Rb level at 0.12 to 1 uM measured after 48 hrs by Western blotting analysis; type: cell-based; conditions: dose 0.12-1 µM; outline: as §2
[8] = target: T1, 26S proteasome non-ATPase regulatory subunit 10 (Homo sapiens) (UniProt O75832); experiment: Binding affinity to gankyrin (unknown origin) expressed in Escherichia coli BL21 (DE3) expression system assessed as decrease in thermal denaturation at 1.5 uM measured at 5 to 90 degreeC by circular dichroism spectropolarimeter analysis
T1 sequence (whole entry): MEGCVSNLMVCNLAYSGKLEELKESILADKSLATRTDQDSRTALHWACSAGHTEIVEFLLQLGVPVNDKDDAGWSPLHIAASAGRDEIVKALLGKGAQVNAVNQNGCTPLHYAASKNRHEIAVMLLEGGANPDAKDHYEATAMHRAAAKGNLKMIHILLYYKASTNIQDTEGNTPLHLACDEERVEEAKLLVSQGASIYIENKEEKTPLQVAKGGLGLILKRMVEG
Outline: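 Recombinant His-tagged gankyrin expressed in E. coli BL21(DE3) Codon+RIL (IPTG 1 mM, 25 °C, ~5 h) and purified by Ni2+-IMAC. Thermal denaturation followed by CD at 217 nm over 5–90 °C with compound at 1.5 μM.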

MDA-MB-231 [9] = experiment: Inhibition of colony formation in human MDA-MB-231 cells at 2 uM incubated for 48 hrs followed by replacement of fresh media every alternative day measured after 7 days by crystal violet staining based clonogenic assay relative to control; values are per cent of control; conditions: MDA-MB-231, 216 h
HuH-6 [10] = experiment: Inhibition of gankyrin-proteasome protein-protein interaction in human HuH-6 cells assessed as increase in p53 level at 0.12 to 1 uM measured after 48 hrs by Western blotting analysis; type: cell-based; conditions: dose 0.12-1 µM; outline: as §2
MDA-MB-231 [11] = experiment: Induction of cell cycle arrest in human MDA-MB-231 cells assessed as increase in cell accumulation at G0/G1 phase at 2 uM measured after 72 hrs by propidium iodide staining based flow cytometry analysis; type: functional
Outline: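 Cells in 10 cm dishes treated for 72 h (0.1% DMSO final; DMSO-only control). Harvested in cold PBS, fixed in 70% ethanol at −20 °C overnight, stained with PI for 40 min at 37 °C, then analysed by flow/imaging cytometry for G0/G1, S and G2/M fractions. Mean ± SD, n = 3.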

[12] = Antiproliferative activity against human HuH-6 cells assessed as cell growth inhibition measured after 72 hrs by MTT assay; type: functional, cell-based; conditions: HuH-6, 72 h; outline: as §1
[13] = Cytotoxicity against HEK293 cells assessed as cell growth inhibition measured after 72 hrs by MTT assay; type: toxicity, cell-based; conditions: human; outline: as §1
MDA-MB-231 [14] = experiment: Antitumor activity against human MDA-MB-231 cells tumor spheroids assessed as increase in dead cells by measuring red fluorescence intensity at 1 to 2 uM measured at 15 days by EthD-III staining based fluorescence microscopic analysis; type: functional, cell-based; conditions: dose 1-2 µM, time 15.0 day
Outline: (§4)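 Live/dead staining of 3D spheroids at day 15 after single-dose treatment: media replaced by kit reagent with calcein AM (live, green) and EthD-III (dead, red), 30 min in dark at room temperature, imaged at 4X by fluorescence microscopy. Mean ± SD, n = 4; unpaired Student's t-test.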

MDA-MB-231 [15] = experiment: Induction of cell cycle arrest in human MDA-MB-231 cells at 2 uM measured after 72 hrs by propidium iodide staining based flow cytometry analysis
[16] = target: T1, 26S proteasome non-ATPase regulatory subunit 10 (Homo sapiens); experiment: Binding affinity to gankyrin in human MDA-MB-231 cells assessed as decrease in thermal stability at 2 uM incubated for 48 hrs followed by heat treatment at 50 to 65 degreeC by CETSA; type: cell-based
Outline: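 CETSA: cells treated with compound for 48 h, then heated across a temperature range. Soluble gankyrin was detected by western blot and melt curves were constructed. Mean ± SD, n = 3.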

MDA-MB-231 [17] = experiment: Antitumor activity against human MDA-MB-231 cells tumor spheroids assessed as decrease in live cells by measuring green fluorescence intensity at 1 to 2 uM measured at 15 days by calcein AM staining based fluorescence microscopic analysis; type: functional, cell-based; conditions: dose 1-2 µM, time 15.0 day; outline: as §4
[18] = target: T1, 26S proteasome non-ATPase regulatory subunit 10 (Homo sapiens); experiment: Binding affinity to gankyrin (unknown origin) assessed as change in melting temperature at 300 uM by SYPRO orange staining based thermal shift assay
[19] = target: T2, 26S proteasome non-ATPase regulatory subunit 10 (Homo sapiens, UniProt O75832); experiment: Binding affinity to gankyrin (unknown origin) expressed in Escherichia coli BL21 (DE3) expression system assessed as dissociation constant at 1:1 protein to compound concentration by isothermal titration calorimetry
T2 sequence (O75832 whole entry): T1 sequence (whole entry)

A549 [20] = experiment: Antiproliferative activity against human A549 cells assessed as cell growth inhibition measured at 100 uM after 72 hrs by MTT assay; type: functional; design: scale not given: the % may be the effect or the level left; outline: as §1

| Structure (SMILES) | IC50 (MDA-MB-231 [1]) | IC50 (A549 [2]) | further results |
| --- | --- | --- | --- |
| COC(=O)c1ccc(-n2cc(CCCNC(=O)c3ccc(C)cc3)nn2)cc1 | > 100 µM | > 100 µM | – |
| COC(=O)c1ccc(-c2cn(CCCC(=S)Nc3ccc(C)cc3)nn2)cc1 | > 100 µM | 50 µM | – |
| COC(=O)c1ccc(-n2cc(CCCNC(=S)Nc3ccc(C)cc3)nn2)cc1 | > 100 µM | 46.5 µM | – |
| COC(=O)c1ccc(-n2cc(CCCOS(=O)(=O)c3ccc(-c4ccccc4)cc3)nn2)cc1 | > 100 µM | 57.3 µM | – |
| COC(=O)c1ccc(-n2cc(CCCOS(=O)(=O)c3ccc(C)cc3)nn2)cc1 | > 100 µM | > 100 µM | Kd [19]: 0.532 µM; Activity (A549 [20]): 0%; remaining at 1 h [6]: 50% |
| COC(=O)c1ccc(-c2nnc(CCCOS(=O)(=O)c3ccc(C)cc3)o2)cc1 | > 100 µM | > 100 µM | – |

Stronger by IC50 (MDA-MB-231 [1]), values ahead:

| IC50 (MDA-MB-231 [1]) | IC50 (A549 [2]) | Structure (SMILES) | further results |
| --- | --- | --- | --- |
| 82.4 µM | > 100 µM | COC(=O)c1ccc(-n2cc(CCCNC(=S)c3ccc(C)cc3)nn2)cc1 | – |
| 36.5 µM | > 100 µM | COC(=O)c1ccc(-n2cc(CCCn3nnc(-c4ccc(C)cc4)n3)nn2)cc1 | – |
| 2 µM | 19.1 µM | O=C(CCCn1cc(-c2ccc(C(F)(F)F)cc2)nn1)Nc1ccc(-c2ccccc2)cc1 | Activity (MDA-MB-231 [3]): Active; fold change (FC) (MDA-MB-231 [4]): 3.2; fold change (FC) (MDA-MB-231 [5]): 2.3; remaining at 1 h [6]: 60%; Activity (HuH-6 [7]): Active; Activity [8]: Active; growth, % of control at 2 µM (MDA-MB-231 [9]): 46.3%; Activity (HuH-6 [10]): Active; Activity (MDA-MB-231 [11]): Active; IC50 [12]: 1.1 µM; IC50 at 72 h [13]: > 100 µM; Activity (MDA-MB-231 [14]): Active; Activity (MDA-MB-231 [15]): Active; Activity [16]: Active; Activity (MDA-MB-231 [17]): Active; Activity [18]: Active |
| 11.6 µM | 36.4 µM | COC(=O)c1ccc(-n2cc(CCCNC(=O)Nc3ccc(C)cc3)nn2)cc1 | – |
| 39.1 µM | > 100 µM | COC(=O)c1ccc(-c2cn(CCCOS(=O)(=O)c3ccc(C)cc3)nn2)cc1 | – |
| 79.1 µM | 79.5 µM | COC(=O)c1ccc(-n2cc(CCCc3nnc(-c4ccc(C)cc4)[nH]3)nn2)cc1 | – |
| 2.7 µM | > 100 µM | COC(=O)c1ccc(-c2cn(CCCC(=O)Nc3ccc(C)cc3)nn2)cc1 | – |

Reference: ChEMBL document CHEMBL5120910, “Small-Molecule Gankyrin Inhibition as a Therapeutic Strategy for Breast and Lung Cancer” (J Med Chem, 2022)
